# Only some compounds are listed: those with a hit (about 5.8% of all), similar ones and a draw of the others.
# Pf Dd2 inh: inhibitors of Plasmodium falciparum Dd2 growth | hit rate 2.3% among 94,000 | P. falciparum Dd2 growth, SYBR Green, 72 h; hits give low values | activity change, % at 10 µM | AID 1159554; in the data active means activity change below about -80%
# Tcruzi prolif: blocks T. cruzi growth in NIH3T3 culture | T. cruzi beta-gal in NIH3T3, GalScreen luminescence, 90 h | inhibition, % at 8.34 µM | hit rate 5.9% among 77,000;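 active means mean inhibition above about 93%, with at least 55% of replicates each passing it, limit read from the data, passing the limit was not always enough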
# KDM4C inh: blocks human GASC-1 (KDM4C) demethylase activity | Q9H3R0 | GST-KDM4C 2-372, H3K9me3 peptide, LANCE TR-FRET | inhibition, % at 12.5 µM | hit rate 0.15% among 96,000 | AID 720574;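 active means mean replicate inhibition above about 25%, with at least 55% of replicates also reaching it, limit read from the data, passing the limit was not always enough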
# Target sequence (Q9H3R0 2-372 limits assumed): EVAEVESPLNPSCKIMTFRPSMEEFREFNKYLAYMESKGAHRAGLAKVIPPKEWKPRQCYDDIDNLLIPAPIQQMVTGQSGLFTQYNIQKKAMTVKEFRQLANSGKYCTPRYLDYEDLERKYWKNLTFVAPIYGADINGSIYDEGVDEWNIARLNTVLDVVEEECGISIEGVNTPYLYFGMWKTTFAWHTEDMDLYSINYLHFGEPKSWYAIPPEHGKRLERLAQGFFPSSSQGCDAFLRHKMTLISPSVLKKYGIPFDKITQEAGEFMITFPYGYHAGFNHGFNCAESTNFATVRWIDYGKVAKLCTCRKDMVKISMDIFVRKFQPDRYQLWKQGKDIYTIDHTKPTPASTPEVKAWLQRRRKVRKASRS
#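 Test system: N-terminal GST-fused human GASC-1 (KDM4C) fragment, residues 2-372; quantity: GASC-1 enzyme at 10 nM final in reaction; dosing: single dose; schedule: 30 min demethylation and 1 h detection at room temperature; signal: LANCE TR-FRET, excitation 340 nm, emissions 618 and 671 nm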
# IDH1 R132H inh: blocks human IDH1 R132H reductase activity. O75874. diaphorase/resazurin fluorescence, 60 min. inhibition, % at 10 µM. hit rate 0.18% among 70,000; in the data active means inhibition above about 34%;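 further: 0% = DMSO and 100% = no enzyme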
# * = called active by the depositor; . = no result shown.
SMILES,Pf Dd2 inh,Tcruzi prolif,KDM4C inh,IDH1 R132H inh
C[C@H]1CN([C@@H](C)CO)C(=O)Cc2cc(NC(=O)CCCCCC(=O)Nc3ccccc3N)ccc2O[C@H]1CN(C)S(=O)(=O)c1ccc(Cl)cc1,-94*,59,0,.
COC(=O)[C@H]1[C@H](CO)[C@H]2Cn3c(ccc(-c4ccccc4)c3=O)[C@H]2N1C(=O)CC1CC1,.,-32,0,.
C[C@@H]1CCCCO[C@@H](CN(C)C(=O)Nc2cccc3ccccc23)[C@@H](C)CN([C@@H](C)CO)C(=O)c2cc(NC(=O)Cc3ccccc3)ccc2O1,-92*,.,0,-1
COc1ccc2c3c(n(C)c2c1)[C@@H](CO)N(CC1CCOCC1)CC31CCN(C(=O)Nc2ccccc2)CC1,-83*,.,0,.
C[C@@H]1CCCCO[C@@H](CN(C)S(=O)(=O)c2cn(C)cn2)[C@H](C)CN([C@H](C)CO)C(=O)c2cc(NS(C)(=O)=O)ccc2O1,40,33,0,-5
C[C@@H]1CN([C@H](C)CO)C(=O)c2cc(NC(=O)CCCCCC(=O)Nc3ccccc3N)ccc2O[C@@H](C)CCCCO[C@@H]1CN(C)S(=O)(=O)c1ccc(Cl)cc1,-78,79,0,0
COc1ccccc1NC(=O)N1CCCCN2[C@H](CO)[C@H](c3ccc(C#Cc4ccccc4)cc3)[C@H]2C1,-79,58,-3,.
C[C@@H]1CCCCO[C@@H](CN(C)C(=O)Cc2ccccc2)[C@@H](C)CN([C@H](C)CO)C(=O)c2cc(NC(=O)Nc3ccc4c(c3)OCO4)ccc2O1,-16,20,1,4
C[C@@H]1CCCCO[C@H](CN(C)C(=O)Nc2ccc(C(F)(F)F)cc2)[C@@H](C)CN([C@@H](C)CO)C(=O)c2cc(NS(=O)(=O)c3ccc(F)cc3)ccc2O1,-84*,78,0,2
C[C@@H]1CN([C@@H](C)CO)C(=O)c2cccc(NC(=O)c3cnccn3)c2O[C@H]1CN(C)Cc1ccc(Cl)c(Cl)c1,-83*,77,-2,0
C[C@@H]1CN([C@@H](C)CO)C(=O)c2cc(NC(=O)Nc3ccc(C(F)(F)F)cc3)ccc2O[C@@H](C)CCCCO[C@@H]1CN(C)S(=O)(=O)c1ccccc1,-44,76,1,.
CC(C)C(C(=O)OC1CSCC1NC(=O)c1ccccc1)N1C(=O)c2ccccc2C1=O (stereo unspecified),.,.,.,-2
COc1ccc(S(=O)(=O)N(C)C[C@@H]2OCCCC[C@H](C)Oc3ccc(NC(=O)C4CCCCC4)cc3C(=O)N([C@@H](C)CO)C[C@H]2C)cc1,-78,81,0,.
C[C@@H]1CN([C@@H](C)CO)S(=O)(=O)c2ccc(-c3ccc(F)cc3)cc2O[C@H]1CN(C)CC1CC1,-25,.,.,0
CCCc1cn([C@@H]2C[C@@H]3O[C@H](CO)CC[C@@H]3O[C@@H]2CCc2ccc(-c3cccc(OC)c3)cc2)nn1,-87*,.,.,.
COc1ccc2c3c([nH]c2c1)[C@@H](CO)N(C(=O)Nc1cccc(F)c1)CC31CN(CC2CCOCC2)C1,-93*,.,-2,.
N#C[C@@H]1[C@H](c2ccccc2-c2cccc(F)c2)[C@H](CO)N1C(=O)C1CCCC1,-95*,.,-1,.
C[C@@H]1CN([C@@H](C)CO)C(=O)c2cc(NS(=O)(=O)c3cccs3)ccc2O[C@@H](C)CCCCO[C@@H]1CN(C)C(=O)Nc1ccc(C(F)(F)F)cc1,-82*,.,-1,0
COc1ccc(-c2ccccc2[C@H]2[C@@H](C#N)N(C(=O)NC(C)C)[C@H]2CO)cc1,-87*,.,0,.
CC=Cc1ccc2n(c1=O)C[C@@H]1[C@@H](CO)[C@H](C(=O)NCC3CC3)N(C(C)=O)[C@H]21 (mixture of isomers),19,.,-3,.
Cc1ccc(S(=O)(=O)N(C)C[C@@H]2Oc3cc(C#Cc4ccncc4)ccc3S(=O)(=O)N([C@@H](C)CO)C[C@@H]2C)cc1,-85*,-9,-14,-2
C[C@H]1CN([C@@H](C)CO)C(=O)c2cccc(N(C)C)c2O[C@@H]1CN(C)C(=O)Nc1ccc(F)cc1,9,.,2,0
COc1ccc(NC(=O)N(C)C[C@@H]2Oc3c(NC(=O)Nc4ccc5c(c4)OCO5)cccc3C(=O)N([C@H](C)CO)C[C@H]2C)cc1,-10,1,2,.
O=C(c1cccc(F)c1)N1CC[C@H]2[C@H](CO)Nc3ccc(C#Cc4cccc(F)c4)cc3[C@H]21,-84*,.,-7,.
COc1cccc(C#Cc2cnc3c(c2)C(=O)N([C@@H](C)CO)C[C@H](C)[C@H](CN(C)C(=O)C2CCCCC2)O3)c1,-83*,70,-1,.
SMILES,Pf Dd2 inh,Tcruzi prolif,KDM4C inh,IDH1 R132H inh
O=C(C[C@@H]1CC[C@H]2[C@@H](COC[C@@H](O)CN2C(=O)Nc2cccc(Cl)c2)O1)NCC1CCCCC1,3,18,0,.
Cc1ccccc1-c1cnc2c(c1)C(=O)N([C@H](C)CO)C[C@@H](C)[C@H](CN(C)Cc1cncnc1)O2,-7,.,-2,0
O=C(C[C@@H]1CC[C@@H]2[C@H](COC[C@@H](O)CN2C(=O)Nc2ccc(Cl)c(Cl)c2)O1)NCc1ccc(Cl)cc1,8,84,-1,.
C[C@H]1CN([C@@H](C)CO)C(=O)c2cccc(NC(=O)Nc3ccccc3)c2O[C@@H]1CN(C)S(=O)(=O)c1cn(C)cn1,-10,-15,4,0
Cc1ccc(S(=O)(=O)N(C)C[C@H]2Oc3cc(C#Cc4ccncc4)ccc3S(=O)(=O)N([C@H](C)CO)C[C@@H]2C)cc1,-81*,45,-18,0
CCNC(=O)[C@@H]1[C@@H](CO)[C@@H]2Cn3c(ccc(-c4ccc(OC)cc4)c3=O)[C@H]1N2CC,-11,39,8,.
C[C@H]1CN([C@@H](C)CO)C(=O)Cc2cc(NC(=O)CCC(F)(F)F)ccc2O[C@H]1CN(C)S(C)(=O)=O,-87*,-1,3,-1
COc1cccc(C#Cc2ccc([C@H]3[C@@H](CO)N(C(=O)C4CCCCC4)[C@H]3C#N)cc2)c1,-95*,89,-4,0
O=C([C@@H]1[C@@H](CO)[C@@H]2Cn3c(cccc3=O)[C@@H]2N1CCC(F)(F)F)N1CCCCC1,.,54,-1,.
COc1cccc(NC(=O)N(C)C[C@H]2OCc3ccccc3-c3ccccc3C(=O)N([C@@H](C)CO)C[C@H]2C)c1,13,-5,0,.
C[C@H](O)C#Cc1ccc2c(c1)O[C@@H](CN(C)C(=O)CC1CC1)[C@@H](C)CN([C@@H](C)CO)S2(=O)=O,.,-11,.,0
N#C[C@@H]1[C@@H](c2ccc(C#Cc3ccc(F)cc3)cc2)[C@H](CO)N1C(=O)C1CCC1,-78,87,-2,.
C[C@@H]1CN([C@@H](C)CO)C(=O)c2cc(NC(=O)c3ccccc3)ccc2O[C@@H](C)CCCCO[C@@H]1CN(C)C(=O)Nc1cccc2ccccc12,-87*,63,-2,1
CO[C@@H]1CN(C)C(=O)c2ccc(NC(=O)Nc3ccc(C(F)(F)F)cc3)cc2OC[C@H](C)NC[C@H]1C,-95*,28,-2,0

# Source: PubChem BioAssay
